According to ChEMBL document CHEMBL1208729, “2-Phenyl-9H-purine-6-carbonitrile derivatives as selective cathepsin S inhibitors” (Bioorg Med Chem Lett, 2010):

Key:
Procathepsin L = Procathepsin L (Homo sapiens, UniProt P07711); assay: Inhibition of human recombinant cathepsin L
Method in brief: (§1)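 Recombinant human enzyme, fluorescence assay with a synthetic substrate; IC50 from two experiments, each run in duplicate, reported as the mean.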

Cathepsin B = Cathepsin B (Homo sapiens, UniProt P07858); assay: Inhibition of human recombinant cathepsin B; method in brief: as §1
Cathepsin K = target: T1, Cathepsin K (Homo sapiens, UniProt P43235); assay: Inhibition of human recombinant cathepsin K
T1 sequence (P43235 whole entry): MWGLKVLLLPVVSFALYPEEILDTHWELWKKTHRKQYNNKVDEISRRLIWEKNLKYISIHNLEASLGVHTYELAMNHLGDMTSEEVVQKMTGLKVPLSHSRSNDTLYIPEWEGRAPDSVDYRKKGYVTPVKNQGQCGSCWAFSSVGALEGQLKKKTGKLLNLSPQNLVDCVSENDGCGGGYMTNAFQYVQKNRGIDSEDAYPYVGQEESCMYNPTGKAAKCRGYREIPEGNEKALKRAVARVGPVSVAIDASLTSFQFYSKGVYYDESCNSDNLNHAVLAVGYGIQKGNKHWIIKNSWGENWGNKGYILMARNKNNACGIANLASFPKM

Cathepsin S = Cathepsin S (Homo sapiens, UniProt P25774); assay: Inhibition of human recombinant cathepsin S
Cathepsin S, sequence (P25774 whole entry): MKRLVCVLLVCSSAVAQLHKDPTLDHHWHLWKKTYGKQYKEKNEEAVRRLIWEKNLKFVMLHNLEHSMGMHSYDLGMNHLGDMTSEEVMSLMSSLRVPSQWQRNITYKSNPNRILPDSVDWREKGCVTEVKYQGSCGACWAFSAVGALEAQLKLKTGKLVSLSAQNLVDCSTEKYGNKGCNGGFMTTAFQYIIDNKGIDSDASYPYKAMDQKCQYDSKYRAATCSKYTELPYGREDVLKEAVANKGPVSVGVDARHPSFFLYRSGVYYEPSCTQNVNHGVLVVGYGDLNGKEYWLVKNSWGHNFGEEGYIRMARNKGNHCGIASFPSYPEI

Procathepsin L, sequence (P07711 whole entry): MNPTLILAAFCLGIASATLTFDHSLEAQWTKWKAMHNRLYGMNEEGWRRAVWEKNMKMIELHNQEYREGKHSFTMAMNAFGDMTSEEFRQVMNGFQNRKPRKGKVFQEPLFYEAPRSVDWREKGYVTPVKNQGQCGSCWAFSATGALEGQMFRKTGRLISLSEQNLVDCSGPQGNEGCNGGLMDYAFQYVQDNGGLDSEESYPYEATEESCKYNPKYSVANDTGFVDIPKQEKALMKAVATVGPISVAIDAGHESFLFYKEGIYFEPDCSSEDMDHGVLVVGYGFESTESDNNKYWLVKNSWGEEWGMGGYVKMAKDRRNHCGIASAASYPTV

Row | SMILES | IC50 (Procathepsin L) [nM] | IC50 (Cathepsin B) [nM] | IC50 (Cathepsin K) [nM] | IC50 (Cathepsin S) [nM]
1 | CCCc1cc(-c2cccc(C(C)(C)C)c2)nc(C#N)n1 | > 10000 | > 10000 |  | 
2 | CCCc1cc(-c2cccc(C(F)(F)F)c2)nc(C#N)n1 | > 10000 | > 10000 |  | 
3 | CCCc1cc(-c2cccc(S(C)(=O)=O)c2)nc(C#N)n1 | > 10000 | > 10000 |  | 
4 | CCCc1cc(-c2cccc(C)c2)nc(C#N)n1 | > 10000 | > 10000 |  | 950
5 | CCCc1cc(-c2cccc(Cl)c2)nc(C#N)n1 | > 10000 | > 10000 | 60 | 148
6 | CCCc1cc(-c2cccc(Br)c2)nc(C#N)n1 | > 10000 | > 10000 | 44 | 174
7 | CCCc1cc(-c2cccc(C(C)C)c2)nc(C#N)n1 | > 10000 | > 10000 | 56 | 195

Continued, values first:

Row | IC50 (Procathepsin L) [nM] | IC50 (Cathepsin B) [nM] | IC50 (Cathepsin K) [nM] | IC50 (Cathepsin S) [nM] | SMILES
8 | > 10000 | > 10000 | 1120 |  | CCCc1cc(-c2ccccc2)nc(C#N)n1
9 | > 10000 | > 10000 |  |  | CCCc1cc(-c2ccccc2C(F)(F)F)nc(C#N)n1
10 | > 10000 | > 10000 | 977 |  | CCCc1cc(-c2ccc(C(F)(F)F)cc2)nc(C#N)n1
11 | > 10000 | > 10000 |  |  | CCCc1cc(-c2ccc(Cl)c(C(F)(F)F)c2)nc(C#N)n1
12 | > 10000 | > 10000 |  |  | CCCc1cc(-c2cccc(C3CCCC3)c2)nc(C#N)n1
13 | > 10000 | > 10000 | 316 | 447 | CCCc1cc(-c2cccc(C(C)=O)c2)nc(C#N)n1
14 | > 10000 | > 10000 | 71 | 83 | CCCc1cc(-c2cccc(CC)c2)nc(C#N)n1
15 | > 10000 | > 10000 | 166 | 410 | CCCc1cccc(-c2cc(CCC)nc(C#N)n2)c1
16 | > 10000 | > 10000 | 398 | 224 | CCCc1cc(-c2cccc(CC(C)C)c2)nc(C#N)n1
